Results of several laboratories.
Lines come from different studies, so protocols differ.
Target: Carbonic anhydrase 2 (CA2, Homo sapiens, UniProt P00918)
Read-out: enzyme activity
Mode: inhibitor

SMILES	test	measurement	value
CC(C)c1cc2c(c(O)c1O)[C@@]13CCCC(C)(C)[C@@H]1[C@@H](O)[C@@H]2OC3=O	–	IC50	5.78 nM
Cc1ccc(NC(=O)Nc2ccc3c(c2)C=CCP(=O)(O)O3)cc1	stopped-flow	Ki	> 10000 nM
Cc1ccc([C@@H]2[C@@H](C(=O)c3cccs3)[C@H](c3ccco3)[C@H]3/C(=N\NC(N)=S)c4ccccc4[C@H]32)cc1 (racemic)	absorbance	IC50	844 nM
O=C(Nc1ccc2c(c1)C=CCP(=O)(O)O2)c1ccc(Br)cc1	stopped-flow	Ki	> 10000 nM
NC(=S)N/N=C1/c2ccccc2[C@@H]2[C@H]1[C@@H](c1ccc(C(F)(F)F)cc1)[C@H](C(=O)c1ccc(C(F)(F)F)cc1)[C@H]2c1ccc(C(F)(F)F)cc1 (racemic)	absorbance	IC50	551 nM
CC(C)c1cc2c(c(O)c1O)[C@@]13CCCC(C)(C)[C@@H]1[C@H](OC3=O)[C@H]2O	–	Ki	4.99 nM
NC(=S)N/N=C1/c2ccccc2[C@@H]2[C@H]1[C@@H](c1ccc(F)cc1)[C@H](C(=O)c1ccc(F)cc1)[C@H]2c1ccc(F)cc1 (racemic)	absorbance	IC50	605 nM
CC(C)c1cc2c(c(O)c1O)[C@@]1(C(=O)O)CCCC(C)(C)[C@@H]1CC2	–	Ki	4.2 nM
O=C(Nc1ccc2c(c1)C=CCP(=O)(O)O2)c1ccc(Cl)cc1	stopped-flow	Ki	> 10000 nM
Cc1cc(=O)oc2cc(OCCCC[Se]C#N)ccc12	stopped-flow	Ki	> 100000 nM
O=C(Nc1ccc2c(c1)C=CCP(=O)(O)O2)c1ccc(F)cc1	stopped-flow	Ki	> 10000 nM
NC(=S)N/N=C1/c2ccccc2[C@@H]2[C@H]1[C@@H](c1ccsc1)[C@H](C(=O)c1ccsc1)[C@H]2c1ccsc1 (racemic)	absorbance	IC50	523 nM
Cc1c(Cl)c(=O)oc2cc(OCCCC[Se]C#N)ccc12	stopped-flow	Ki	> 100000 nM
Cc1ccc([C@H]2[C@H](C(=O)c3cccs3)[C@@H](c3cccs3)[C@@H]3c4ccccc4/C(=N/NC(N)=S)[C@@H]32)cc1 (racemic)	absorbance	IC50	562 nM
CC(C)c1cc2c(c(O)c1O)[C@@]13CCCC(C)(C)[C@@H]1C[C@@H]2OC3=O	–	IC50	5.47 nM
